# Measurements as given in ChEMBL document CHEMBL4311989, “Anti-hepatitis-C virus activity and QSAR study of certain thiazolidinone and thiazolotriazine derivatives as potential NS5B polymerase inhibitors” (Eur J Med Chem, 2019).
# Legend:
# Hepatitis C virus = test: Antiviral activity against HCV genotype 1a infected in human Huh7.5 cells assessed as reduction in viral replication by measuring HCV core antigen level by ELISA; assay type: functional, organism-based, Hepacivirus hominis; conditions: subtype 1a
# How it was run: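 HCV GT1a replication in Huh-7.5 human hepatoma cells; HCV core protein quantified by core antigen ELISA per kit instructions. EC50 taken as concentration reducing HCV replication by 50%, with VCH-759 as reference.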
# [1] = biological target: RNA-directed RNA polymerase (Hepacivirus hominis, UniProt O39930); test: Inhibition of recombinant HCV genotype 1a NS5B polymerase coincubated with HCV international ribosome entry site template sequence containing nucleotide residues 21-371 of HCV 5'-untranslated Escherichia coli DNA polymerase I region incubated for 3 hrs by scintillation/luminescence counter method; set-up: species or system Hepatitis C virus subtype 1a
# How it was run: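 Recombinant GT1a NS5B RdRp, […] (GenBank AF356827), used at 0.26 ug/well; VCH-759 as non-nucleoside positive control; IC50 determined.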
# [2] = biological target: RNA-directed RNA polymerase (Hepacivirus hominis) (UniProt O39930); test: Potency index, ratio of VCH-759 IC50 to compound IC50 for HCV genotype 1a recombinant NS5B polymerase coincubated with HCV international ribosome entry site template sequence containing nucleotide residues 21-371 of HCV 5'-untranslated Escherichia coli DNA polymerase I region; conditions: Hepatitis C virus subtype 1a
# [3] = Cytotoxicity against human RPTEC/TERT1 cells assessed as reduction in cell viability incubated for 24 hrs by MTT assay; assay type: cell-based
# How it was run: (§1)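 Transformed normal human cells (THLE-2 liver epithelial; RPTEC/TERT1 proximal tubular epithelial) exposed to compound; viability read by MTT reduction to formazan. CC50 defined as concentration reducing cell viability by 50%; VCH-759 run as reference.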
# [4] = Selectivity index, ratio of CC50 for human THLE2 cells to EC50 for HCV infected in human Huh7.5 cells; assay type: toxicity, cell-based; conditions: THLE2 cells (CC50) and HCV-infected Huh7.5 cells (EC50)
# How it was run: (§2)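 SI computed as CC50 on THLE-2 or RPTEC/TERT1 (MTT viability) divided by EC50 from HCV-infected Huh7.5 cells (core antigen ELISA).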
# [5] = Cytotoxicity against human THLE2 cells assessed as reduction in cell viability incubated for 24 hrs by MTT assay; assay type: cell-based, THLE-2; how it was run: as §1
# [6] = Selectivity index, ratio of CC50 for human RPTEC/TERT1 cells to EC50 for HCV infected in human Huh7.5 cells; assay type: toxicity, cell-based; conditions: read-out: Ratio CC50/EC50; how it was run: as §2
SMILES,EC50 (Hepatitis C virus) [µM],IC50 [1] [µM],also measured
COc1ccc(/C=C2\SC(=O)N(CC(=O)Nc3ccccc3)C2=O)cc1,11.6,0.25,
O=C(CN1C(=O)S/C(=C\c2ccc(F)cc2)C1=O)Nc1ccccc1,8.4,0.14,
O=c1/c(=C\c2ccc(Cl)cc2Cl)sc2n1CN(c1ccc(Cl)cc1)CN=2,9.5,0.54,
O=c1/c(=C\c2ccc(Cl)cc2)sc2n1CN(c1ccc(Cl)cc1)CN=2,10.8,1.82,
O=C(CN1C(=O)S/C(=C\c2ccc(Cl)cc2)C1=O)Nc1ccccc1,11.1,0.085,Ratio IC50 [2]: 1 to 2
O=c1/c(=C\c2ccc(Cl)cc2)sc2n1CN(c1ccccc1)CN=2,10.9,0.12,Ratio IC50 [2]: 1 to 2
COc1ccc(N2CN=c3s/c(=C/c4ccc(Cl)cc4Cl)c(=O)n3C2)cc1,13.2,0.22,
CC1CCC(C(=O)N(c2cc(-c3ccccc3)sc2C(=O)O)C2CCC(O)CC2)CC1 (configuration not stated) [VCH-759],5.29,0.14,CC50 at 24 h [3]: 81.3 µM; selectivity ratio [4]: 11.7; CC50 at 24 h [5]: 61.8 µM; selectivity ratio [6]: 15.4
COc1ccc(NC(=O)CN2C(=O)S/C(=C\c3ccc(F)cc3)C2=O)cc1,10.8,0.39,
COc1ccc(/C=c2/sc3n(c2=O)CN(c2ccc(OC)cc2)CN=3)cc1,9.54,0.54,
COc1ccc(N2CN=c3s/c(=C/c4ccc(Cl)cc4)c(=O)n3C2)cc1,10.3,3.53,
COc1ccc(NC(=O)CN2C(=O)S/C(=C\c3ccc(Cl)cc3)C2=O)cc1,43.9,0.37,
COc1ccc(/C=C2\SC(=O)N(CC(=O)Nc3ccc(Cl)cc3)C2=O)cc1,7.93,0.28,
O=c1/c(=C\c2ccc(Cl)cc2Cl)sc2n1CN(c1ccccc1)CN=2,14.5,1.37,
O=C(CN1C(=O)S/C(=C\c2ccc(F)cc2)C1=O)Nc1ccc(Cl)cc1,16.9,0.1,Ratio IC50 [2]: 1 to 2
O=c1/c(=C\c2ccccc2Cl)sc2n1CN(c1ccccc1)CN=2,30.7,0.43,
O=C(CN1C(=O)S/C(=C\c2ccc(Cl)cc2Cl)C1=O)Nc1ccc(Cl)cc1,44,5.12,
N=C1S/C(=C\c2ccccc2)C(=O)N1c1ccccc1,11.1,0.58,
O=c1/c(=C\c2ccccc2Cl)sc2n1CN(c1ccc(Cl)cc1)CN=2,13.8,0.09,Ratio IC50 [2]: 1 to 2
COc1ccc(NC(=O)CN2C(=O)S/C(=C\c3ccccc3Cl)C2=O)cc1,11,1.2,

SMILES,EC50 (Hepatitis C virus) [µM],IC50 [1] [µM],also measured
O=c1/c(=C\c2ccccc2)sc2n1CN(c1ccc(Cl)cc1)CN=2,19.3,0.49,
O=C(CN1C(=O)S/C(=C\c2ccc(Cl)cc2Cl)C1=O)Nc1ccccc1,10.8,0.44,
COc1ccc(N2CN=c3s/c(=C/c4ccccc4)c(=O)n3C2)cc1,10.8,0.75,
O=C(C/N=C1/S/C(=C\c2ccccc2)C(=O)N1c1ccccc1)Nc1ccccc1,8.98,0.76,
O=c1/c(=C\c2ccc(F)cc2)sc2n1CN(c1ccccc1)CN=2,18.7,2.2,
COc1ccc(/C=c2/sc3n(c2=O)CN(c2ccccc2)CN=3)cc1,12.6,0.2,
O=C(CN1C(=O)S/C(=C\c2ccccc2Cl)C1=O)Nc1ccc(Cl)cc1,6.47,2.99,
COc1ccc(/C=c2/sc3n(c2=O)CN(c2ccc(Cl)cc2)CN=3)cc1,24.3,0.99,
O=C(CN1C(=O)S/C(=C\c2ccccc2)C1=O)Nc1ccc(Cl)cc1,16.7,0.14,
COc1ccc(N2CN=c3s/c(=C/c4ccc(F)cc4)c(=O)n3C2)cc1,40.1,0.07,Ratio IC50 [2]: 1 to 2
O=C(CN1C(=O)S/C(=C\c2ccccc2Cl)C1=O)Nc1ccccc1,3.8,0.035,CC50 at 24 h [3]: 161 µM; selectivity ratio [4]: 27; Ratio IC50 [2]: 4; CC50 at 24 h [5]: 103 µM; selectivity ratio [6]: 42.5
O=C(CN1C(=O)S/C(=C\c2ccccc2)C1=O)Nc1ccccc1,19.6,4.8,
COc1ccc(/C=C2\SC(=O)N(CC(=O)Nc3ccc(OC)cc3)C2=O)cc1,19.6,0.78,
COc1ccc(NC(=O)CN2C(=O)S/C(=C\c3ccc(Cl)cc3Cl)C2=O)cc1,43.9,0.32,
O=c1/c(=C\c2ccc(F)cc2)sc2n1CN(c1ccc(Cl)cc1)CN=2,6.58,0.2,
O=c1/c(=C\c2ccccc2)sc2n1CN(c1ccccc1)CN=2,13.3,0.62,
O=C(CN1C(=O)S/C(=C\c2ccc(Cl)cc2)C1=O)Nc1ccc(Cl)cc1,7.8,0.21,
COc1ccc(N2CN=c3s/c(=C/c4ccccc4Cl)c(=O)n3C2)cc1,13.5,1.26,
COc1ccc(NC(=O)CN2C(=O)S/C(=C\c3ccccc3)C2=O)cc1,10.6,0.45,
